Assay results: ChEMBL document CHEMBL3616436, “Synthesis, cytotoxicity and antimicrobial activity of thiourea derivatives incorporating 3-(trifluoromethyl)phenyl moiety” (Eur J Med Chem, 2015)
≈ marks a conversion by molar mass, not a printed value. Calls of active or inactive are those of the source. No cut-off for these calls is given here.

How the values were obtained:
[1] = Cytotoxicity against human MT4 cells; assay type: cell-based
[2] = system: Vesicular stomatitis virus; assay: Antiviral activity against Vesicular stomatitis virus ATCC VR 1540 infected in African green monkey Vero 76 cells assessed as reduction of virus-plaque formation after 2 days by crystal violet staining; assay type: functional, organism-based; settings: ATCC VR 1540, Vero, 48 h
[3] = system: Human immunodeficiency virus 1; assay: Antiviral activity against HIV1 3B infected in human MT4 cells assessed as protection against virus-induced cytopathogenicity by MTT assay; assay type: functional, organism-based; settings: Human immunodeficiency virus 1, 3B
[4] = Cytotoxicity against bovine MDBK cells assessed as cell viability after 48 to 96 hrs by MTT assay; assay type: cell-based, Bos taurus; settings: cattle
[5] = Antiviral activity against Bovine viral diarrhea virus 1-NADL ATCC VR-534 infected in MDBK cells assessed as protection against virus-induced cytopathogenicity after 3 to 4 days by MTT assay; assay type: functional, cell-based; settings: Bovine viral diarrhea virus isolates and strains, ATCC VR-534, MDBK
Summary of the method: (§1)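 Cells seeded in 96-well plates (BHK 5x10^4, MDBK 3x10^4 cells/well), grown overnight to confluence, infected at m.o.i. 0.01 (BHK for Reo-1, MDBK for BVDV); serial compound dilutions in maintenance medium with 0.5% inactivated FBS added after 1 h; viability by MTT after 3–4 days at 37°C; EC50 for 50% protection by linear regression.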

[6] = Cytotoxicity against BHK cells assessed as cell viability after 48 to 96 hrs by MTT assay; assay type: cell-based, Mesocricetus auratus; settings: hamster
Yellow fever virus = assay: Antiviral activity against Yellow fever virus 17D infected in BHK cells assessed as protection against virus-induced cytopathogenicity after 3 to 4 days by MTT assay; assay type: functional, cell-based
[7] = system: Mammalian orthoreovirus 1; assay: Antiviral activity against Reovirus type-1 ATCC VR-214 infected in BHK cells assessed as protection against virus-induced cytopathogenicity after 3 to 4 days by MTT assay; assay type: functional, cell-based; settings: Mammalian orthoreovirus 1, ATCC VR-214, BHK; summary of the method: as §1
[8] = Cytotoxicity against African green monkey Vero 76 cells assessed as cell viability after 48 to 96 hrs by crystal violet staining; assay type: cell-based; settings: chlorocebus sabaeus
Coxsackievirus B5 = assay: Antiviral activity against Human coxsackievirus B5 ATCC VR-29 infected in African green monkey Vero 76 cells assessed as reduction of virus-plaque formation after 3 days by crystal violet staining; assay type: functional, organism-based; settings: Enterovirus B, ATCC VR-29, Vero, 72 h
Summary of the method: (§2)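 Plaque reduction: Vero-76 at 2x10^5 cells/well grown to confluent monolayers, infected 2 h at 50–100 PFU/well; after removing unadsorbed virus, overlay of D-MEM, 1% inactivated FBS, 0.75% methylcellulose with or without serial compound dilutions; 3 days at 37°C, fixed and stained with crystal violet in 50% ethanol, plaques counted; EC50 by linear regression.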

Poliovirus 1 = assay: Antiviral activity against Poliovirus type 1 ATCC VR-1562 infected in African green monkey Vero 76 cells assessed as reduction of virus-plaque formation after 2 days by crystal violet staining; assay type: functional, organism-based; settings: Enterovirus C, ATCC VR-1562, Vero, 48 h
Vaccinia virus = assay: Antiviral activity against Human Vaccinia virus ATCC VR-1549 infected in African green monkey Vero 76 cells assessed as reduction of virus-plaque formation after 3 days by crystal violet staining; assay type: functional, organism-based; settings: Orthopoxvirus vaccinia, ATCC VR-1549, Vero, 72 h
Human alphaherpesvirus 1 = assay: Antiviral activity against Human herpesvirus 1 KOS ATCC VR-1493 infected in African green monkey Vero 76 cells assessed as reduction of virus-plaque formation after 3 days by crystal violet staining; assay type: functional, organism-based; settings: Human alphaherpesvirus 1, KOS ATCC VR1493, Vero, 72 h; summary of the method: as §2
Staphylococcus aureus [9] = assay: Antimicrobial activity against Staphylococcus aureus NCTC 4163 at 400 ug after 18 hrs by disc-diffusion method; assay type: functional; settings: NCTC 4163, 18 h, read-out: IZ
Summary of the method: (§3)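 Disc diffusion on Mueller-Hinton II agar per CLSI; 9 mm paper discs loaded with 400 µg compound from DMSO solution, dried, placed on agar; growth inhibition zone diameter read after 18 h at 35°C.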

Staphylococcus aureus [10] = assay: Antimicrobial activity against Staphylococcus aureus ATCC 25923 at 400 ug after 18 hrs by disc-diffusion method; assay type: functional; settings: ATCC 25923, 18 h, read-out: IZ; summary of the method: as §3
Staphylococcus aureus [11] = assay: Antimicrobial activity against Staphylococcus aureus ATCC 6538 at 400 ug after 18 hrs by disc-diffusion method; assay type: functional; settings: ATCC 6538, 18 h, read-out: IZ; summary of the method: as §3
Staphylococcus aureus [12] = assay: Antimicrobial activity against Staphylococcus aureus ATCC 29213 at 400 ug after 18 hrs by disc-diffusion method; assay type: functional; settings: ATCC 29213, 18 h, read-out: IZ; summary of the method: as §3
[13] = system: Staphylococcus epidermidis; assay: Antimicrobial activity against Staphylococcus epidermidis ATCC 12228 at 400 ug after 18 hrs by disc-diffusion method; assay type: functional; settings: ATCC 12228, 18 h, read-out: IZ; summary of the method: as §3
[14] = system: Staphylococcus epidermidis; assay: Antimicrobial activity against Staphylococcus epidermidis ATCC 35984 at 400 ug after 18 hrs by disc-diffusion method; assay type: functional; settings: ATCC 35984, 18 h, read-out: IZ; summary of the method: as §3
Bacillus subtilis = assay: Antimicrobial activity against Bacillus subtilis ATCC 6633 at 400 ug after 18 hrs by disc-diffusion method; assay type: functional; settings: ATCC 6633, 18 h, read-out: IZ; summary of the method: as §3
Bacillus cereus = assay: Antimicrobial activity against Bacillus cereus ATCC 11778 at 400 ug after 18 hrs by disc-diffusion method; assay type: functional; settings: ATCC 11778, 18 h, read-out: IZ; summary of the method: as §3
Enterococcus hirae = assay: Antimicrobial activity against Enterococcus hirae ATCC 10541 at 400 ug after 18 hrs by disc-diffusion method; assay type: functional; settings: ATCC 10541, 18 h, read-out: IZ; summary of the method: as §3
Enterococcus faecalis = assay: Antimicrobial activity against Enterococcus faecalis ATCC 29212 at 400 ug after 18 hrs by disc-diffusion method; assay type: functional; summary of the method: as §3
Micrococcus luteus [15] = assay: Antimicrobial activity against Micrococcus luteus ATCC 10240 at 400 ug after 18 hrs by disc-diffusion method; assay type: functional; settings: ATCC 10240, 18 h, read-out: IZ; summary of the method: as §3
Micrococcus luteus [16] = assay: Antimicrobial activity against Micrococcus luteus ATCC 9341 at 400 ug after 18 hrs by disc-diffusion method; assay type: functional; settings: ATCC 9341, 18 h, read-out: IZ; summary of the method: as §3
Proteus vulgaris = assay: Antimicrobial activity against Proteus vulgaris NCTC 4635 at 400 ug after 18 hrs by disc-diffusion method; assay type: functional; summary of the method: as §3
Staphylococcus aureus [17] = assay: Antimicrobial activity against Staphylococcus aureus NCTC 4163 after 18 hrs by twofold serial microdilution method; assay type: functional; settings: NCTC 4163, 18 h
Staphylococcus aureus [18] = assay: Antimicrobial activity against Staphylococcus aureus ATCC 25923 after 18 hrs by twofold serial microdilution method; assay type: functional; settings: ATCC 25923, 18 h
Staphylococcus aureus [19] = assay: Antimicrobial activity against Staphylococcus aureus ATCC 6538 after 18 hrs by twofold serial microdilution method; assay type: functional; settings: ATCC 6538, 18 h
Staphylococcus aureus [20] = assay: Antimicrobial activity against Staphylococcus aureus ATCC 29213 after 18 hrs by twofold serial microdilution method; assay type: functional; settings: ATCC 29213, 18 h
[21] = system: Staphylococcus epidermidis; assay: Antimicrobial activity against Staphylococcus epidermidis ATCC 12228 after 18 hrs by twofold serial microdilution method; assay type: functional; settings: ATCC 12228, 18 h
[22] = system: Staphylococcus epidermidis; assay: Antimicrobial activity against Staphylococcus epidermidis ATCC 35984 after 18 hrs by twofold serial microdilution method; assay type: functional; settings: ATCC 35984, 18 h
[23] = system: Mycobacterium tuberculosis; assay: Antimycobacterial activity against Mycobacterium tuberculosis H37Rv ATCC 25618; assay type: functional
Summary of the method: (§4)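 Classical test-tube successive-dilution method in Youmans' modification of Proskauer and Beck liquid medium with 10% bovine serum. Inoculum came from 14-day cultures. DMSO stock was 10 mg/mL, diluted geometrically in medium. Tubes were incubated at 37 °C. Concentrations tested were 3.1, 6.2, 12.5, 25, 50 and 100 µg/ml. MIC is the minimum concentration inhibiting growth relative to compound-free tubes.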

[24] = system: Mycobacterium tuberculosis; assay: Antimycobacterial activity against drug-sensitive Mycobacterium tuberculosis Spec. 192; assay type: functional; summary of the method: as §4

Row | Compound | CC50 [1] [µM] | EC50 [2] [µM] | EC50 [3] [µM] | CC50 [4] [µM] | EC50 [5] [µM] | CC50 [6] [µM] | EC50 (Yellow fever virus) [µM] | EC50 [7] [µM] | CC50 [8] [µM] | EC50 (Coxsackievirus B5) [µM] | EC50 (Poliovirus 1) [µM] | EC50 (Vaccinia virus) [µM] | EC50 (Human alphaherpesvirus 1) [µM] | zone of inhibition at 400 µg/disc (Staphylococcus aureus [9]) [mm] | zone of inhibition at 400 µg/disc (Staphylococcus aureus [10]) [mm] | zone of inhibition at 400 µg/disc (Staphylococcus aureus [11]) [mm] | zone of inhibition at 400 µg/disc (Staphylococcus aureus [12]) [mm] | zone of inhibition at 400 µg/disc [13] [mm] | zone of inhibition at 400 µg/disc [14] [mm] | zone of inhibition at 400 µg/disc (Bacillus subtilis) [mm] | also measured
1 | CCNC(=S)Nc1cccc(C(F)(F)F)c1 | > 100 | > 100 | > 100 | > 100 | > 100 | > 100 | > 100 | > 100 | > 100 | > 100 | > 100 | > 100 | > 100 | 14 | 15 | 14 | 19 | 14 | 13 | 15 | zone of inhibition at 400 µg/disc (Bacillus cereus): 15 mm; zone of inhibition at 400 µg/disc (Enterococcus hirae): 13 mm; inhibition zone (IZ) (Enterococcus faecalis): inactive; zone of inhibition at 400 µg/disc (Micrococcus luteus [15]): 13 mm; zone of inhibition at 400 µg/disc (Micrococcus luteus [16]): 13 mm; inhibition zone (IZ) (Proteus vulgaris): inactive; MIC (Staphylococcus aureus [17]): 256 µg/mL (≈ 1030 µM); MIC (Staphylococcus aureus [18]): 128 µg/mL (≈ 516 µM); MIC (Staphylococcus aureus [19]): 256 µg/mL (≈ 1030 µM); MIC (Staphylococcus aureus [20]): 256 µg/mL (≈ 1030 µM); MIC [21]: 256 µg/mL (≈ 1030 µM); MIC [22]: 512 µg/mL (≈ 2060 µM); MIC [23]: > 100 µg/mL; MIC [24]: > 100 µg/mL
2 | COC(=O)c1ccccc1NC(=S)Nc1cccc(C(F)(F)F)c1 | > 100 | > 100 | > 100 | > 100 | > 100 | > 100 | > 100 | > 100 | > 100 | > 100 | > 100 | > 100 | > 100 | 25 | 24 | 25 | 23 | 26 | 24 | 20 | zone of inhibition at 400 µg/disc (Bacillus cereus): 19 mm; zone of inhibition at 400 µg/disc (Enterococcus hirae): 11 mm; zone of inhibition at 400 µg/disc (Enterococcus faecalis; ATCC 29212, 18 h, read-out: IZ): 14 mm; zone of inhibition at 400 µg/disc (Micrococcus luteus [15]): 24 mm; zone of inhibition at 400 µg/disc (Micrococcus luteus [16]): 25 mm; inhibition zone (IZ) (Proteus vulgaris): inactive; MIC (Staphylococcus aureus [17]): 32 µg/mL (≈ 90.3 µM); MIC (Staphylococcus aureus [18]): 32 µg/mL (≈ 90.3 µM); MIC (Staphylococcus aureus [19]): 32 µg/mL (≈ 90.3 µM); MIC (Staphylococcus aureus [20]): 32 µg/mL (≈ 90.3 µM); MIC [21]: 64 µg/mL (≈ 181 µM); MIC [22]: 64 µg/mL (≈ 181 µM); MIC [23]: > 100 µg/mL; MIC [24]: > 100 µg/mL
